Reference: ChEMBL document CHEMBL4270562, “Synthesis and evaluation of the cytotoxic activity of Furanaphthoquinones tethered to 1H-1,2,3-triazoles in Caco-2, Calu-3, MDA-MB231 cells” (Eur J Med Chem, 2018)
pIC50: −log10 of the molar value.

Assays:
[1] = test system: Caco-2; assay: Cytotoxicity against human Caco2 cells assessed as cell viability at 5 uM after 48 hrs by MTT assay relative to control; type: functional; settings: Caco-2, 48 h, read-out: Activity
Outline: (§1)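 Single-concentration screen at 5 μM. Cells were seeded at 32,000/well and pre-incubated 24 h at 37 °C, 5% CO2, then treated 48 h in 10% FBS DMEM or RPMI containing 0.5% DMSO. MTT (2.5 mg/mL solution, 3 h), formazan dissolved in DMSO, absorbance at 570/690 nm. Viability expressed as % of untreated cells, mean ± SD.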

[2] = test system: Calu-3; assay: Cytotoxicity against human Calu3 cells assessed as cell viability at 5 uM after 48 hrs by MTT assay relative to control; type: functional; settings: Calu-3, 48 h, read-out: Activity; outline: as §1
[3] = Cytotoxicity against African green monkey Vero cells assessed as cell viability at 5 uM after 48 hrs by MTT assay relative to control; type: cell-based; settings: chlorocebus sabaeus, read-out: Activity; outline: as §1
[4] = test system: MDA-MB-231; assay: Cytotoxicity against human MDA-MB-231 cells assessed as cell viability at 5 uM after 48 hrs by MTT assay relative to control; type: functional; settings: MDA-MB-231, 48 h, read-out: Activity; outline: as §1
[5] = Effect on prothrombin time in human platelet poor plasma at 100 uM after 3 hrs; type: ADME, cell-free
Outline: (§2)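 Citrated platelet-poor plasma tested with sample at 100 μM, vehicle DMSO ≤1%. Clotting times (PT, aPTT) were measured on a coagulation analyzer. DMSO 1% was the negative control and rivaroxaban 100 μM the positive anticoagulant control.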

[6] = Effect on activated thromboplastin time in human platelet poor plasma at 100 uM after 3 hrs; type: ADME, cell-free; outline: as §2
[7] = test system: Caco-2; assay: Cytotoxicity against human Caco2 cells assessed as cell viability after 48 hrs by MTT assay relative to control; type: functional, cell-based; settings: Caco-2, 48 h
Outline: (§3)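 Cells seeded at 32,000/well, grown 24 h at 37 °C in 5% CO2, then exposed for 48 h to samples at 5 to 400 μM in 10% FBS DMEM or RPMI with 0.5% DMSO. Vehicle medium with 0.5% DMSO served as control. Viability was read by MTT reduction: MTT solution (2.5 mg/mL) in HBSS for 3 h, DMSO to dissolve formazan, absorbance at 570/690 nm. IC50 (tumour lines) and CC50 (Vero) were derived from survival relative to untreated cells, and SI was calculated from them.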

[8] = Selectivity index, ratio of CC50 for African green monkey Vero cells to IC50 for human Caco2 cells; type: toxicity; settings: Vero cells (CC50) and Caco2 cells (IC50); outline: as §3
[9] = test system: Platelet; assay: Inhibition of arachidonic acid-induced platelet aggregation in human platelet rich plasma at 100 uM preincubated for 2 mins followed by arachidonic acid addition and measured after 3 hrs by turbidimetric analysis; type: cell-based
Outline: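 Fresh platelet-rich plasma pre-incubated 2 min at 37 °C with sample (100 μM) before arachidonic acid stimulation. Aggregation was followed turbidimetrically in a lumi-aggregometer. DMSO 1% was the negative control and acetylsalicylic acid 100 μM the positive control.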

[10] = Cytotoxicity against African green monkey Vero cells assessed as cell viability after 48 hrs by MTT assay relative to control; type: cell-based; settings: chlorocebus sabaeus; outline: as §3

| SMILES | viability at 5 µM [1] | viability at 5 µM [2] | viability at 48 h, 5 µM [3] | viability at 5 µM [4] | Activity [5] | Activity [6] | pIC50 [7] | selectivity ratio [8] | Activity [9] | CC50 at 48 h [10] |
| --- | --- | --- | --- | --- | --- | --- | --- | --- | --- | --- |
| COc1ccc(-n2cc(C3CC4=C(O3)C(=O)c3ccccc3C4=O)nn2)cc1 (stereo not given) | 81.8% | 125% | 64.8% | 99.6% |  |  |  |  |  |  |
| O=C1C2=C(OC(c3cn(-c4ccc(Cl)cc4)nn3)C2)C(=O)c2ccccc21 (stereo not given) | 82.1% | 134% | 78.1% | 103% |  |  |  |  |  |  |
| O=C1C(=O)c2ccccc2C2=C1CC(c1cn(-c3cc(Cl)ccc3Cl)nn1)O2 (stereo not given) | 78.1% | 118% | 74.7% | 82.1% |  |  |  |  |  |  |
| O=C1C2=C(OC(c3cn(-c4ccc(F)cc4)nn3)C2)C(=O)c2ccccc21 (stereo not given) | 77.3% | 104% | 73% | 97.9% |  |  |  |  |  |  |
| O=C1C(=O)c2ccccc2C2=C1CC(c1cn(-c3ccc(Cl)c(Cl)c3)nn1)O2 (stereo not given) | 94.4% | 111% | 81% | 90.2% |  |  |  |  |  |  |
| O=C1C2=C(OC(c3cn(-c4ccccc4)nn3)C2)C(=O)c2ccccc21 (stereo not given) | 88.3% | 113% | 76.2% | 109% |  |  |  |  |  |  |
| Cc1ccc(-n2cc(C3CC4=C(O3)c3ccccc3C(=O)C4=O)nn2)cc1 (stereo not given) | 33.3% | 111% | 41.8% | 90.7% |  |  |  |  |  |  |
| O=C1C(=O)c2ccccc2C2=C1CC(c1cn(-c3ccc(Cl)cc3)nn1)O2 (stereo not given) | 46.4% | 122% | 59.3% | 46.5% |  |  |  |  |  |  |
| O=C1C(=O)c2ccccc2C2=C1CC(c1cn(-c3ccc([N+](=O)[O-])cc3)nn1)O2 (stereo not given) | 86.9% | 133% | 88.7% | 99.2% |  |  |  |  |  |  |
| COc1ccc(-n2cc(C3CC4=C(O3)c3ccccc3C(=O)C4=O)nn2)cc1 (stereo not given) | 23% | 113% | 34.1% | 41.1% |  |  |  |  |  |  |
| O=C1C(=O)c2ccccc2C2=C1CC(c1cn(-c3ccc(F)cc3)nn1)O2 (stereo not given) | 37.9% | 117% | 55.8% | 41.5% |  |  |  |  |  |  |
| O=C1C2=C(OC(c3cn(-c4cc(Cl)ccc4Cl)nn3)C2)C(=O)c2ccccc21 (stereo not given) | 85.8% | 139% | 90.4% | 104% |  |  |  |  |  |  |
| Cc1ccc(-n2cc(C3CC4=C(O3)C(=O)c3ccccc3C4=O)nn2)cc1 (stereo not given) | 88% | 112% | 74% | 95.3% |  |  |  |  |  |  |
| O=C1C2=C(OC(c3cn(-c4ccc(Cl)c(Cl)c4)nn3)C2)C(=O)c2ccccc21 (stereo not given) | 83.9% | 111% | 78.7% | 96.6% |  |  |  |  |  |  |
| O=C1C2=C(OC(c3cn(-c4ccc([N+](=O)[O-])cc4)nn3)C2)C(=O)c2ccccc21 (stereo not given) | 95.5% | 120% | 63.6% | 97.4% |  |  |  |  |  |  |
| O=C1C(=O)c2ccccc2C2=C1CC(c1cn(-c3ccccc3)nn1)O2 (stereo not given) | 23.9% | 110% | 68% | 87.7% | Non-Toxic | Non-Toxic | 5.35 | 6.25 | Non-Toxic | 28 µM |
